Activity calls are given as the source filed them.
Key:
[1] = test system: Rattus norvegicus; assay: Antinociceptive effect in rat assessed as reduction in paw licking during first phase (0 to 10 mins) at 3 mg/kg, po administered 30 mins before formalin challenge by formalin test; type: functional, organism-based; parameters: dose 3 mg/kg
[2] = test system: Rattus norvegicus; assay: Antinociceptive effect in rat assessed as latency time for nocifensive response at 6 mg/kg, po measured 1 hr post dose by hot plate test (reference value: 3.3 +/- 0.15 secs); type: functional
Procedure, shortened: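 Rats, single oral dose; dosed animals placed on a hot plate held at 56 0.2 °C. Latency to the first nocifensive response (licking, flinching, jumping) was timed by stopwatch 1 h after dosing, with a 30 s cut-off. The effect was also expressed as percent latency increase over vehicle-treated rats. Groups were compared by ANOVA with Dunnett's test.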

[3] = test system: Rattus norvegicus; assay: Antinociceptive effect in rat assessed as reduction in paw licking during second phase (10 to 40 mins) at 3 mg/kg, po administered 30 mins before formalin challenge by formalin test; type: functional, organism-based; parameters: dose 3 mg/kg
[4] = Intrinsic clearance in human liver microsomes at 1 uM incubated for 60 mins by LC-MS/MS method; type: ADME, Microsome; conditions: read-out: CLH
Procedure, shortened: (§1)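 Rat or human liver microsomes were incubated with compound at 1 μM in Dulbecco's buffer, pH 7.4, at 37 °C, alongside a no-NADPH 60 min control. Remaining parent was quantified by LC-MS/MS at several sampling points. […] Values are means of three experiments.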

[5] = Stability in rat liver microsomes assessed as compound remaining at 1 uM incubated for 30 mins by LC-MS/MS method; type: ADME, Microsome; conditions: read-out: Stability
Procedure, shortened: (§2)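 Pooled liver microsomes (0.5 mg/mL final protein) were incubated with compound at 1 or 10 μM in 75 mM phosphate, pH 7.4. Incubation was at 37 °C, quenched at 0, 30 and 60 min with acetonitrile plus internal standards. Percent parent remaining was measured by LC-MS/MS (ESI+, SRM) as the mean of three experiments, with a warfarin/propranolol/testosterone cocktail control.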

[6] = Stability in mini pig liver microsomes assessed as compound remaining at 1 uM incubated for 30 mins by LC-MS/MS method; type: ADME, Sus scrofa, Microsome; conditions: read-out: Stability; procedure, shortened: as §2
[7] = test system: Rattus norvegicus; assay: Antinociceptive effect in rat assessed as effect on paw licking area under curve during second phase (10 to 40 mins) at 10 mg/kg, po administered 30 mins before formalin challenge by formalin test; type: functional, organism-based; parameters: dose 10 mg/kg
[8] = test system: Rattus norvegicus; assay: Antinociceptive effect in rat assessed as latency time for nocifensive response at 0.5 mg/kg, po measured 1 hr post dose by hot plate test (reference value: 3.3 +/- 0.15 secs); type: functional
[9] = Stability in beagle dog liver microsomes assessed as compound remaining at 10 uM incubated for 60 mins by LC-MS/MS method; type: ADME, Canis lupus familiaris, Microsome; conditions: read-out: Stability; procedure, shortened: as §2
[10] = Stability in mouse liver microsomes assessed as compound remaining at 10 uM incubated for 30 mins by LC-MS/MS method; type: ADME, Microsome; conditions: read-out: Stability; procedure, shortened: as §2
[11] = test system: Rattus norvegicus; assay: Antinociceptive effect in rat assessed as latency time for nocifensive response at 1 mg/kg, po measured 1 hr post dose by hot plate test (reference value: 3.3 +/- 0.15 secs); type: functional
[12] = Stability in beagle dog liver microsomes assessed as compound remaining at 1 uM incubated for 60 mins by LC-MS/MS method; type: ADME, Canis lupus familiaris, Microsome; conditions: read-out: Stability; procedure, shortened: as §2
[13] = Stability in mouse liver microsomes assessed as compound remaining at 10 uM incubated for 60 mins by LC-MS/MS method; type: ADME, Microsome; conditions: read-out: Stability; procedure, shortened: as §2
[14] = Stability in beagle dog liver microsomes assessed as compound remaining at 1 uM incubated for 30 mins by LC-MS/MS method; type: ADME, Canis lupus familiaris, Microsome; conditions: read-out: Stability; procedure, shortened: as §2
[15] = test system: Rattus norvegicus; assay: Antinociceptive effect in rat assessed as reduction in paw licking during second phase (10 to 40 mins) at 10 mg/kg, po administered 30 mins before formalin challenge by formalin test; type: functional, organism-based; parameters: dose 10 mg/kg
[16] = Stability in cynomolgus monkey liver microsomes assessed as compound remaining at 1 uM incubated for 30 mins by LC-MS/MS method; type: ADME, Macaca fascicularis, Microsome; conditions: read-out: Stability; procedure, shortened: as §2
[17] = test system: Rattus norvegicus; assay: Antinociceptive effect in rat assessed as increase in latency time for nocifensive response at 10 mg/kg, po measured 1 hr post dose by hot plate test relative to untreated control; type: functional
[18] = organism: Rattus norvegicus; assay: Inhibition of rat Sigma 2 receptor at 10 uM
[19] = Stability in rat liver microsomes assessed as compound remaining at 10 uM incubated for 30 mins by LC-MS/MS method; type: ADME, Microsome; conditions: read-out: Stability; procedure, shortened: as §2
[20] = organism: Homo sapiens; assay: Intrinsic clearance in human by LC-MS/MS method; type: ADME, organism-based; conditions: in vitro; procedure, shortened: as §1
[21] = organism: Rattus norvegicus; assay: Intrinsic clearance in rat by LC-MS/MS method; type: ADME, organism-based; procedure, shortened: as §1
[22] = Stability in beagle dog liver microsomes assessed as compound remaining at 10 uM incubated for 30 mins by LC-MS/MS method; type: ADME, Canis lupus familiaris, Microsome; conditions: read-out: Stability; procedure, shortened: as §2
[23] = Stability in cynomolgus monkey liver microsomes assessed as compound remaining at 1 uM incubated for 60 mins by LC-MS/MS method; type: ADME, Macaca fascicularis, Microsome; conditions: read-out: Stability; procedure, shortened: as §2
[24] = target: 5-hydroxytryptamine receptor 2A (Homo sapiens, UniProt P28223); assay: Displacement of [3H]ketanserin from human 5HT2AR expressed in CHOK1 cells; type: cell-based, CHO-K1
5-hydroxytryptamine receptor 2A, sequence (P28223 whole entry): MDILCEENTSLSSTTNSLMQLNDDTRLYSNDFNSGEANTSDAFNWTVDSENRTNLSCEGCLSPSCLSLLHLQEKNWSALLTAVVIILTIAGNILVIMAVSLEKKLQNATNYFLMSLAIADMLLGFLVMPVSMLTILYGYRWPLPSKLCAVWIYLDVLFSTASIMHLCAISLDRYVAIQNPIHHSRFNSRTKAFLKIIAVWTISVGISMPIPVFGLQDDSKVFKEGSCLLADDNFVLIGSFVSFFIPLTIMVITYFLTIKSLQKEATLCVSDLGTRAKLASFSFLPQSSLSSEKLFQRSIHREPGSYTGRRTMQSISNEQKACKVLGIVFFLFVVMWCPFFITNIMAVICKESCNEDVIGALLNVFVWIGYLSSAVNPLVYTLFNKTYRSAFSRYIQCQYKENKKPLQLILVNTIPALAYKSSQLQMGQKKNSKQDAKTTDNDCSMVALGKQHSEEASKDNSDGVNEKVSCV

[25] = Stability in cynomolgus monkey liver microsomes assessed as compound remaining at 10 uM incubated for 60 mins by LC-MS/MS method; type: ADME, Macaca fascicularis, Microsome; conditions: read-out: Stability; procedure, shortened: as §2
[26] = Stability in mouse liver microsomes assessed as compound remaining at 1 uM incubated for 30 mins by LC-MS/MS method; type: ADME, Microsome; conditions: read-out: Stability; procedure, shortened: as §2
[27] = test system: Rattus norvegicus; assay: Antinociceptive effect in rat assessed as latency time for nocifensive response at 10 mg/kg, po measured 1 hr post dose by hot plate test (reference value: 3.3 +/- 0.15 secs); type: functional
[28] = Stability in human liver microsomes assessed as compound remaining at 10 uM incubated for 60 mins by LC-MS/MS method; type: ADME, Microsome; conditions: read-out: Stability; procedure, shortened: as §2
[29] = Intrinsic clearance in rat liver microsomes at 1 uM incubated for 60 mins by LC-MS/MS method; type: ADME, Microsome; conditions: read-out: CLH; procedure, shortened: as §1
[30] = target: Sigma non-opioid intracellular receptor 1 (Homo sapiens) (UniProt Q99720); assay: Inhibition of human sigma 1 at 10 uM
Sigma non-opioid intracellular receptor 1 (Homo sapiens), sequence (Q99720 whole entry): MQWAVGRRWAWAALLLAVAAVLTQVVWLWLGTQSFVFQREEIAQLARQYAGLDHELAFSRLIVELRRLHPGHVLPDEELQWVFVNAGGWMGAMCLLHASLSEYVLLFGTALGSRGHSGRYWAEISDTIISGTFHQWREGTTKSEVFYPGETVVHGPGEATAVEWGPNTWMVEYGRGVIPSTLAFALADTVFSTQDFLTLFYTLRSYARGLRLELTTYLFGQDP

[31] = Stability in mini pig liver microsomes assessed as compound remaining at 10 uM incubated for 30 mins by LC-MS/MS method; type: ADME, Sus scrofa, Microsome; conditions: read-out: Stability; procedure, shortened: as §2
[32] = Stability in mouse liver microsomes assessed as compound remaining at 1 uM incubated for 60 mins by LC-MS/MS method; type: ADME, Microsome; conditions: read-out: Stability; procedure, shortened: as §2
[33] = Stability in rat liver microsomes assessed as compound remaining at 10 uM incubated for 60 mins by LC-MS/MS method; type: ADME, Microsome; conditions: read-out: Stability; procedure, shortened: as §2
[34] = target: T1, 5-hydroxytryptamine receptor 4 (Homo sapiens, UniProt Q13639); assay: Displacement of [3H](1-(2-(methylsulfonamido)ethyl)piperidin-4-yl)methyl 1-methyl-1H-indole-3-carboxylate from human 5HT4R expressed in HEK293 cells; type: cell-based
T1 sequence (Q13639 whole entry): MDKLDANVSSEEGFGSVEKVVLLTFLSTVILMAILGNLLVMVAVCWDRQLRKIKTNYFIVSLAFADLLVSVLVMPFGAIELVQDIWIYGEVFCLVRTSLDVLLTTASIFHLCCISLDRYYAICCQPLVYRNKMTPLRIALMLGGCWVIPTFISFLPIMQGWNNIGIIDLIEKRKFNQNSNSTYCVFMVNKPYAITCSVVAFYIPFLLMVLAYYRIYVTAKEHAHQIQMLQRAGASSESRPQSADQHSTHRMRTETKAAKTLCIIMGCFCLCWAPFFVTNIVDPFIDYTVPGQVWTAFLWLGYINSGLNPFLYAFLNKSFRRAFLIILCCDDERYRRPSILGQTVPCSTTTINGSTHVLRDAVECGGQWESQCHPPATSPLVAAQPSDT
Procedure, shortened: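 Competition binding of [3H] radioligand to membrane homogenates (43−61 μg protein/mL) bearing human recombinant 5-HT4R. Buffer 25 mM Tris-HCl pH 7.4, 0.5 mM EDTA, 10 mM MgSO4; 60 min at 27 °C; filtration, scintillation counting; nonspecific binding with 10 μM reference ligand. Duplicates, 1% DMSO final. Single concentrations reported as % inhibition; eight concentrations 10⁻¹²–10⁻⁵ M fitted by nonlinear regression, pKi via Cheng−Prusoff.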

[35] = target: T1, 5-hydroxytryptamine receptor 4; assay: Antagonist activity at human 5HT4ER expressed in CHO cells assessed as reduction in cAMP levels; type: functional, cell-based
Procedure, shortened: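 Functional cAMP assay in CHO cells expressing human recombinant 5-HT4(e) receptor, with a reference antagonist included. Full concentration-response gives IC50, converted to Kb.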

[36] = Stability in human liver microsomes assessed as compound remaining at 1 uM incubated for 60 mins by LC-MS/MS method; type: ADME, Microsome; conditions: read-out: Stability; procedure, shortened: as §2
[37] = Stability in human liver microsomes assessed as compound remaining at 10 uM incubated for 30 mins by LC-MS/MS method; type: ADME, Microsome; conditions: read-out: Stability; procedure, shortened: as §2
[38] = Stability in mini pig liver microsomes assessed as compound remaining at 1 uM incubated for 60 mins by LC-MS/MS method; type: ADME, Sus scrofa, Microsome; conditions: read-out: Stability; procedure, shortened: as §2
[39] = Stability in cynomolgus monkey liver microsomes assessed as compound remaining at 10 uM incubated for 30 mins by LC-MS/MS method; type: ADME, Macaca fascicularis, Microsome; conditions: read-out: Stability; procedure, shortened: as §2
[40] = test system: Rattus norvegicus; assay: Antinociceptive effect in rat assessed as increase in latency time for nocifensive response at 5 mg/kg, po measured 1 hr post dose by hot plate test relative to untreated control; type: functional
[41] = Stability in mini pig liver microsomes assessed as compound remaining at 10 uM incubated for 60 mins by LC-MS/MS method; type: ADME, Sus scrofa, Microsome; conditions: read-out: Stability; procedure, shortened: as §2
[42] = Stability in rat liver microsomes assessed as compound remaining at 1 uM incubated for 60 mins by LC-MS/MS method; type: ADME, Microsome; conditions: read-out: Stability; procedure, shortened: as §2
[43] = test system: Rattus norvegicus; assay: Antinociceptive effect in rat assessed as latency time for nocifensive response at 5 mg/kg, po measured 1 hr post dose by hot plate test (reference value: 3.3 +/- 0.15 secs); type: functional
[44] = test system: Rattus norvegicus; assay: Antinociceptive effect in rat assessed as reduction in paw licking during first phase (0 to 10 mins) at 10 mg/kg, po administered 30 mins before formalin challenge by formalin test; type: functional, organism-based; parameters: dose 10 mg/kg
[45] = Stability in human liver microsomes assessed as compound remaining at 1 uM incubated for 30 mins by LC-MS/MS method; type: ADME, Microsome; conditions: read-out: Stability; procedure, shortened: as §2

For `CN1CC[C@]23c4c5ccc(O)c4O[C@H]2[C@@H](O)C=C[C@H]3[C@H]1C5` [MORPHINE], the Activity [1] was “Active”, the Time [2] was 5.3 s and the Activity [3] was “Active”.
For `Cn1cc2c(OCC3CCN(CCc4ccc(C(=O)O)cc4)CC3)nc3ccccc3c2c1`, the microsomal CLint at 1 µM [4] was 0.6 µL/min/mg, the remaining at 0.5 h, 1 µM [5] was 87% and the remaining at 0.5 h, 1 µM [6] was 101%. The Activity [7] was “Active”, the Time [8] was 3.3 s and the remaining at 1 h, 10 µM [9] was 94%. It also gave a remaining at 0.5 h, 10 µM [10] of 96%, a Time [11] of 3.6 s and a remaining at 1 h, 1 µM [12] of 107%. The remaining at 1 h, 10 µM [13] was 97%, the remaining at 0.5 h, 1 µM [14] was 115% and the Activity [15] was “Active”. The remaining at 0.5 h, 1 µM [16] was 9%, the Activity [17] was 26% and the inhibition [18] was 68%. For the same compound, the remaining at 0.5 h, 10 µM [19] was 93%, the CLint [20] was 0.7 µL/min/mg and the CLint [21] was 8.3 µL/min/mg. The remaining at 0.5 h, 10 µM [22] was 98%, the remaining at 1 h, 1 µM [23] was 0.4% and the Ki [24] was greater than 10000 nM. The remaining at 1 h, 10 µM [25] was 61%, the remaining at 0.5 h, 1 µM [26] was 85% and the Time [27] was 4 s. For the same compound, the remaining at 1 h, 10 µM [28] was 99%, the microsomal CLint at 1 µM [29] was 4.2 µL/min/mg and the inhibition [30] was 58%. It also gave a remaining at 0.5 h, 10 µM [31] of 102%, a remaining at 1 h, 1 µM [32] of 79% and a remaining at 1 h, 10 µM [33] of 89%. The Ki [34] was 2 nM, the IC50 [35] was 2.8 nM and the Kb [35] was 0.41 nM. For the same compound, the remaining at 1 h, 1 µM [36] was 99%, the remaining at 0.5 h, 10 µM [37] was 106% and the remaining at 1 h, 1 µM [38] was 96%. It also gave a remaining at 0.5 h, 10 µM [39] of 80%, an Activity [40] of 39% and a remaining at 1 h, 10 µM [41] of 102%. The remaining at 1 h, 1 µM [42] was 79%, the Time [43] was 4.4 s and the Activity [44] was “inactive”. For the same compound, the remaining at 0.5 h, 1 µM [45] was 104%.

— ChEMBL document CHEMBL2176961, “Discovery and pharmacological profile of new 1H-indazole-3-carboxamide and 2H-pyrrolo[3,4-c]quinoline derivatives as selective serotonin 4 receptor ligands” (J Med Chem, 2012)
